Experimental data as given in ChEMBL document CHEMBL2202989, “New adamantane phenylalkylamines with σ-receptor binding affinity and anticancer activity, associated with putative antagonism of neuropathic pain” (J Med Chem, 2012).

Assays:
Assay type in all cases: functional
BXPC-3 [1] = assay: Cell cycle arrest in human BxPC3 cells assessed as accumulation at >G2/M phase at 0.5 uM after 24 hrs using propidium iodide staining by FACS analysis (reference value: 6 %)
In short: (§1)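 Cells were plated 24 h before treatment and exposed for 24 h at final 0.5, 5, 15 and 50 μM in 0.5% DMSO, against vehicle-treated controls. Cells were then trypsinised and fixed in cold ethanol for 3 h at 4 °C. They were stained in a mix of RNase (200 μg/mL) and PI (1 mg/mL) for 45 min at room temperature in the dark. Flow cytometry used 488 nm excitation and 10 000 gated cells. Phase percentages were assigned from DNA content.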

PC-3 [2] = assay: Induction of apoptosis in human PC3 cells assessed as late apoptosis at 0.5 uM using annexin V/7-AAD by FACS analysis (reference value: 3 %)
IGROV-1 [3] = assay: Cell cycle arrest in human IGROV1 cells assessed as accumulation at G1 phase at 5 uM after 24 hrs using propidium iodide staining by FACS analysis (reference value: 27 %); in short: as §1
PC-3 [4] = assay: Induction of apoptosis in human PC3 cells assessed as early apoptosis at 5 uM using annexin V/7-AAD by FACS analysis (reference value: 5 %)
In short: (§2)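 Cells plated 24 h before treatment, then exposed 24 h to 0.5, 5, 15 or 50 μM compound (final DMSO 0.5%); vehicle controls included. Cells scraped and stained with annexin V-FITC and 7-AAD for 15 min on ice in the dark. Flow cytometry with 488 nm excitation, 10,000 gated cells. Early apoptosis was annexin V+/7-AAD−, late was annexin V+/7-AAD+.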

SK-HEP1 = assay: Growth inhibition of human SKHEP1 cells after 48 hrs by SRB assay; settings: SK-HEP1, 48 h
In short: (§3)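 Cells grown in RPMI 1640 with 5% heat-inactivated FCS, 2 mM L-glutamine and antibiotics, 37 °C, 5% CO2. Seeded at 3500–30000 cells/well and left 24 h before dosing. DMSO solutions added at 10-fold dilutions from 100 to 0.01 μM for 48 h. Cells TCA-fixed and SRB-stained, absorbance read at 540 nm; GI50 derived against the time-zero plate.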

BXPC-3 [5] = assay: Antitumor activity against human BxPC3 cells xenografted in SCID mouse assessed as tumor growth inhibition at 40 mg/kg, ip administered 3 consecutives days per week for three cycles measured after 3 cycles relative to control; settings: BXPC-3, ip, route intraperitoneal, read-out: TGI
In short: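 BxPC3 xenografts were grown in SCID mice from inocula of 10^6 exponentially growing cells, with 10 mice (20 tumors) per group. Treatment started ip once tumors averaged about 100 mm3. The test agent was given in 5% Tween 80 and gemcitabine in water for injection. Tumor volume was measured by caliper twice weekly and %ΔT/ΔC was computed; two-tailed Student's t test.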

PC-3 [6] = assay: Induction of apoptosis in human PC3 cells assessed as total apoptotic death at 50 uM using annexin V/7-AAD by FACS analysis (reference value: 8 %); in short: as §2
HL-60(TB) = assay: Growth inhibition of human HL-60(TB) cells after 48 hrs by SRB assay; settings: HL-60, 48 h
In short: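 Cells kept in RPMI 1640 with 5% FCS at 37 °C, 5% CO2, and seeded 24 h before dosing. Compound given from DMSO at 10-fold dilutions, 100 to 0.01 μM, for 48 h. Cells fixed with TCA, stained with SRB, absorbance read at 540 nm. GI50 taken from a time-zero plate.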

IGROV-1 [7] = assay: Induction of apoptosis in human IGROV1 cells assessed as cleaved caspase3 containing cells at 15 uM by antibody-based FACS analysis (reference value: 3.9 %)
BXPC-3 [8] = assay: Induction of apoptosis in human BxPC3 cells assessed as early apoptosis at 15 uM using annexin V/7-AAD by FACS analysis (reference value: 9 %)
BXPC-3 [9] = assay: Cell cycle arrest in human BxPC3 cells assessed as accumulation at G1 phase at 15 uM after 24 hrs using propidium iodide staining by FACS analysis (reference value: 41 %); in short: as §1
PC-3 [10] = assay: Cell cycle arrest in human PC3 cells assessed as accumulation at >G2/M phase at 5 uM after 24 hrs using propidium iodide staining by FACS analysis (reference value: 6 %)
IGROV-1 [11] = assay: Induction of apoptosis in human IGROV1 cells assessed as early apoptosis at 5 uM using annexin V/7-AAD by FACS analysis (reference value: 9 %)
BXPC-3 [12] = assay: Cell cycle arrest in human BxPC3 cells assessed as accumulation at G1 phase at 0.5 uM after 24 hrs using propidium iodide staining by FACS analysis (reference value: 41 %); in short: as §1
BXPC-3 [13] = assay: Cell cycle arrest in human BxPC3 cells assessed as accumulation at >G2/M phase at 5 uM after 24 hrs using propidium iodide staining by FACS analysis (reference value: 6 %); in short: as §1
IGROV-1 [14] = assay: Cell cycle arrest in human IGROV1 cells assessed as accumulation at S phase at 50 uM after 24 hrs using propidium iodide staining by FACS analysis (reference value: 29 %)
HCT-116 = assay: Growth inhibition of human HCT116 cells after 48 hrs by SRB assay; settings: HCT-116, 48 h; in short: as §3
IGROV-1 [15] = assay: Induction of apoptosis in human IGROV1 cells assessed as late apoptosis at 15 uM using annexin V/7-AAD by FACS analysis (reference value: 5 %)
IGROV-1 [16] = assay: Induction of apoptosis in human IGROV1 cells assessed as healthy cells at 0.5 uM using annexin V/7-AAD by FACS analysis (reference value: 86 %)
BXPC-3 [17] = assay: Induction of apoptosis in human BxPC3 cells assessed as early apoptosis at 50 uM using annexin V/7-AAD by FACS analysis (reference value: 9 %)
BXPC-3 [18] = assay: Antitumor activity against human BxPC3 cells xenografted in SCID mouse assessed as tumor growth inhibition at 50 mg/kg, ip administered 3 consecutives days per week for one cycle relative to control; settings: BXPC-3, ip, route intraperitoneal, read-out: TGI
PC-3 [19] = assay: Cell cycle arrest in human PC3 cells assessed as accumulation at >G2/M phase at 0.5 uM after 24 hrs using propidium iodide staining by FACS analysis (reference value: 6 %)
IGROV-1 [20] = assay: Induction of apoptosis in human IGROV1 cells assessed as early apoptosis at 50 uM using annexin V/7-AAD by FACS analysis (reference value: 9 %)
IGROV-1 [21] = assay: Cell cycle arrest in human IGROV1 cells assessed as accumulation at S phase at 5 uM after 24 hrs using propidium iodide staining by FACS analysis (reference value: 29 %)
PC-3 [22] = assay: Induction of apoptosis in human PC3 cells assessed as early apoptosis at 15 uM using annexin V/7-AAD by FACS analysis (reference value: 5 %)
PC-3 [23] = assay: Cell cycle arrest in human PC3 cells assessed as accumulation at sub G1 phase at 0.5 uM after 24 hrs using propidium iodide staining by FACS analysis (reference value: 4 %)
[24] = read-out: LC50 (the source's name)

CN1CCN(CCCc2ccc(C(c3ccccc3)C34CC5CC(CC(C5)C3)C4)cc2)CC1 (configuration not stated) showed an Activity (BXPC-3 [1]) of 7%, an Activity (PC-3 [2]) of 1% and an Activity (IGROV-1 [3]) of 29%. It also gave an Activity (PC-3 [4]) of 5%, a GI50 (SK-HEP1) of 3490 nM and a TGI (SK-HEP1) of 6370 nM. The CC50 (SK-HEP1; [24]) was 9.24 nM, the inhibition in vivo at 40 mg/kg (BXPC-3 [5]) was 21.8% and the Activity (PC-3 [6]) was 23%. For the same compound, the GI50 (HL-60(TB)) was 4.02 nM, the TGI (HL-60(TB)) was 7.88 nM and the CC50 (HL-60(TB); [24]) was 100 nM. It also gave an Activity (IGROV-1 [7]) of 61.4%, an Activity (BXPC-3 [8]) of 19% and an Activity (BXPC-3 [9]) of 32%. The Activity (PC-3 [10]) was 6%, the Activity (IGROV-1 [11]) was 10% and the Activity (BXPC-3 [12]) was 41%. For the same compound, the Activity (BXPC-3 [13]) was 5%, the Activity (IGROV-1 [14]) was 28% and the GI50 (HCT-116) was 3380 nM. For the same compound, the TGI (HCT-116) was 6050 nM, the CC50 (HCT-116; [24]) was 8.73 nM and the Activity (IGROV-1 [15]) was 20%. It also gave an Activity (IGROV-1 [16]) of 89%, an Activity (BXPC-3 [17]) of 2% and an inhibition in vivo at 50 mg/kg (BXPC-3 [18]) of 41.6%. For the same compound, the Activity (PC-3 [19]) was 7%, the Activity (IGROV-1 [20]) was 40% and the Activity (IGROV-1 [21]) was 27%. For the same compound, the Activity (PC-3 [22]) was 9% and the Activity (PC-3 [23]) was 4%.
